High-throughput results: PubChem, several laboratories
CRFR2-BP antag = blocks CRF-induced signaling of the CRF-BP/CRF-R2 complex. HEK293 CRF-R2/CRF-BP, CRF-induced calcium fluorescence. inhibition, % at 11.8 µM. 350,000 compounds, 0.59% hits. AID 588475;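 active = inhibition of the ligand-induced calcium signal above about 50% at the single tested concentration, limit read from the data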
cardiac RTF act = increases calcium sensitivity of human cardiac regulated thin filaments; P19429+P45379; 340,000 compounds, 0.24% hits; IANBD-labeled TnC RTF fluorescence at EC20 calcium; 0% EC20 calcium, 100% full calcium; AID 493008; activation, % at 7.2 µM;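 active = activation above the mean over all tested compounds plus 3 SD, cut at about 30% in these data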;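 also: rise in fluorescence read as greater calcium sensitivity of cardiac thin filaments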
Tn7 DDE FP = DD(E)-Tn7 binding inhibition, primary FP screen. FP displacement of FITC-Tn7 peptide from fibrin DD(E); 0% = median of compound wells per plate. inhibition, % at 8.3 µM. 370,000 compounds, 0.13% hits. AID 720508;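 active = inhibition above the mean of compounds falling within the control limits plus 3 SD of them, cut at about 14% in these data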;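 also: 0% = plate median of compound wells and 100% = 10 µM Aha-Tn7 peptide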
Target sequence (P02675 whole entry, looked up): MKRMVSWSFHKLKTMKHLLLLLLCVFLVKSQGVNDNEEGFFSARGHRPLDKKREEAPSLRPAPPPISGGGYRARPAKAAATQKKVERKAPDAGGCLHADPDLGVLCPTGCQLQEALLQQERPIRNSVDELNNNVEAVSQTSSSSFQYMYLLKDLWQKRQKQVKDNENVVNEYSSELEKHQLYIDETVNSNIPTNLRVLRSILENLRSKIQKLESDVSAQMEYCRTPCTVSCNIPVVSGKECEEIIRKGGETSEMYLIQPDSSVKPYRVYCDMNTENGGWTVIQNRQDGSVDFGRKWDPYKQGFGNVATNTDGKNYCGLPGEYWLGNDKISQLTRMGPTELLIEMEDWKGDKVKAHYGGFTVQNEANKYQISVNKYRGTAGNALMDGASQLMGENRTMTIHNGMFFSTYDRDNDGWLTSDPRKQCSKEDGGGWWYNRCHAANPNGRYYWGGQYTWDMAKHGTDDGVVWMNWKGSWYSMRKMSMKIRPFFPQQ
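system = human fibrin DD(E) protein | quantity = DD(E) 2 µM final | medium = Tris/NaCl/CaCl2 buffer, pH 7.8 | also added = labelled Tn7 tracer, 0.1 µM | compound dosing = single point at 8.3 µM | timing = compound with protein 10 min, then 3 h after probe, room temperature | signal = FP measurement | benchmarks = Aha-Tn7 high control | repeats = one replicate per compound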
RTF Ca sens inh = cardiac RTF calcium desensitization. IANBD-labeled cardiac RTF, Ca2+ fluorescence. inhibition, % at 7.15 µM. 340,000 compounds, 0.12% hits;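 active = inhibition above the mean inhibition of all tested compounds plus 3 SD, cut at about 17% in these data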;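 also: assay run at fixed EC70 calcium of 1.6 mM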
DDE Tn6 FP inh = disrupts Tn6 cyclic peptide binding to fibrin D-Dimer-E complex | Fibrin DD(E) TRITC-Tn6 fluorescence polarization displacement | inhibition, % at 8.3 µM | 370,000 compounds, 0.21% hits | AID 720509;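 active = inhibition above a per-campaign cutoff: mean of compounds within control limits plus 3 SD, cut at about 15% in these data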;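 also: 0% = median of all compound wells on the plate and 100% = blocking peptide control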
CRFBP-R2 agonist = CRF-BP/CRF-R2 complex agonism; HEK293 CRF-R2/CRF-BP, calcium dye fluorescence (FLIPR); percent of saturating CRF peptide response; activation, % at 13.2 µM; 350,000 compounds, 0.46% hits;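 active = activation of at least 50%, plus an integration ratio under a set limit after plate pattern correction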;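 also: plate controls were neutral control wells without compound for no effect and CRF at EC100 for full effect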
DDE Tn7 confirm = DD(E)-Tn7 binding inhibition, FP confirmation; shares compounds with Tn7 DDE FP; FP displacement of TRITC-Tn7 peptide from DD(E); 0% set at plate's compound-well median; inhibition, % at 8.3 µM; 460 compounds, 5% hits;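 active = inhibition above the campaign cutoff, the mean of compounds within control limits plus 3 SD, cut at about 14% in these data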;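 also: 100% = median FP of high control wells holding Aha-Tn7 inhibitor peptide; displacers lower polarization since freed probe rises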
DDE Tn7 FP ctr = counter-screen hit for Tn7 peptide-fibrin DD(E) binding disruption. shares compounds with Tn7 DDE FP. TRITC-Tn7 probe displacement, fluorescence polarization. inhibition, % at 8.3 µM. 460 compounds, 3% hits. AID 720633;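 active = inhibition above the cutoff, the mean of compounds lying between the control bounds plus 3 SD of those compounds, cut at about 17% in these data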;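 also: 0% = median of compound sample wells and 100% = excess unlabeled Aha-Tn7 peptide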
* = called active by the depositor; · = not tested or not shown. Most compounds without a hit are left out; they make up all but 1.4% or so of the library.

SMILES	CRFR2-BP antag	cardiac RTF act	Tn7 DDE FP	RTF Ca sens inh	DDE Tn6 FP inh	CRFBP-R2 agonist	DDE Tn7 confirm	DDE Tn7 FP ctr
COc1ccc(S[C@]2(C(=O)N3CCN(c4ncccn4)CC3)CC(=O)N(c3ccccc3)[C@@H]2c2ccc(OC)cc2)cc1	·	·	-1	·	-1	·	·	·
CC(C)C(=O)N[C@@H]1c2ccccc2CC[C@@H]1OCc1ccccc1	13	-4	14*	-6	5	-4	0	-4
COc1cc(OC)cc(-c2noc([C@@H]3O[C@H](CO)[C@H](O)[C@H](O)[C@H]3O)n2)c1	·	·	0	·	4	·	·	·
CC(C)c1cc(C(=O)N(C2CCCCC2)C2CCCCC2)no1	·	·	3	·	-2	·	·	·
COC(=O)C1CN(C2CCCC2)CCS(=O)(=O)N1Cc1ccccc1 (stereo not given)	·	·	16*	·	0	·	-2	-5
CC(=O)Oc1ccccc1C(=O)Nc1ccccc1	1	-5	6	-6	-3	-2	·	·
CC(C)(CNc1ccc([N+](=O)[O-])cc1C#N)N1CCOCC1	6	-7	15*	-2	2	0	5	2
Cc1cc(C)nc(/N=C(\N)Nc2ccc(S(=O)(=O)Nc3nccc(C)n3)cc2)n1	12	-5	-11	-1	3	-2	·	·
Cc1ccc[n+](-c2nc([O-])sc2C=O)c1	-55	94*	25*	-114	-3	92*	5	-3
CCOC(=O)C1=C(C)Nc2ccccc2N/C1=N\S(=O)(=O)c1cccc(Cl)c1	9	2	16*	-7	0	0	7	-1
O=C(O)c1cnn(-c2nc(-c3cccc(F)c3)cs2)c1C(F)(F)F	8	3	2	3	4	1	·	·
CC1(C)Cc2c(cnn2-c2ccccc2)C(NC(=O)CCCN2CCCCC2=O)C1 (stereo not given)	1	0	16*	5	-1	1	1	0
COc1ccc(/C=C2\SC(=S)N(C(C(=O)O)c3ccccc3)C2=O)c(OC)c1 (stereo not given)	30	7	9	-4	-1	4	·	·
CC1CCCCN1C(=O)COC(=O)Cc1c[nH]c2ccccc12 (stereo not given)	-8	-1	15*	3	4	1	2	0
CCCNC(=O)C1(C)CCCN(C(=O)c2cccnc2Oc2ccccc2)C1 (stereo not given)	·	·	14*	·	6	·	4	6
CCOc1cc(C(C(=O)NCC2CCCO2)N(C(=O)Cn2nnc3ccccc32)c2ccc(NC(C)=O)cc2)ccc1O (stereo not given)	-1	1	31*	-42	1	3	-2	-7
COCCn1c2nc(=O)n(-c3ccccc3)c(=O)c-2nc2ccccc21	-168	·	51*	·	2	194*	26*	-1
CCOP(=O)(c1ccccc1)C(O)c1ccc([N+](=O)[O-])cc1 (stereo not given)	19	0	16*	-9	4	0	0	-5
O=C(O)c1ccccc1C1=Nc2ccc(O)cc2Oc2cc(O)ccc21	-93	117*	35*	-159	9	107*	5	-6
Nc1ccc2c(c1)CC(=O)c1ccccc1S2	5	6	2	-9	-5	-1	·	·
C#CCNc1ccc([N+](=O)[O-])cc1	9	1	19*	-11	-1	0	14	2
C[C@@H]1[C@@H](c2ccccc2)c2cc3ccccc3nc2-c2nc3ccccc3cc2[C@@H]1C(=O)N1CCCC1	·	·	6	·	-5	·	·	·
COc1ccccc1OCC(=O)N1CCN(c2ccccc2OC)CC1	18	-8	19*	-4	-6	-3	-3	-7
COc1ccc(N(CC(=O)NCc2ccc3c(c2)OCO3)S(=O)(=O)c2ccc(O)c(C(=O)O)c2)cc1	21	-1	15*	-1	2	-1	-2	-9
CC(C)c1nc(C#N)c(NN)o1	-4	3	14*	-20	-3	-1	-7	-9
SMILES	CRFR2-BP antag	cardiac RTF act	Tn7 DDE FP	RTF Ca sens inh	DDE Tn6 FP inh	CRFBP-R2 agonist	DDE Tn7 confirm	DDE Tn7 FP ctr
COc1ccc([C@@H]2C[C@@H](c3ccccc3)Oc3c(C)ccc(C(C)C)c32)cc1	·	·	14*	·	-4	·	10	7
C=CCN1C(=O)[C@H](CC(=O)NCc2cccs2)[C@@]2(C(=O)OCC)CCCC=C12	·	·	5	·	6	·	·	·
CC(C)(C)c1cc(C(=O)N/N=C/c2ccc(F)cc2)n(-c2ccccc2)n1	-44	-4	14*	5	3	2	3	-1
CC(=O)Nc1ccc(S(=O)(=O)n2nc(-c3ccc(C)cc3)nc2N)cc1	-14	-7	14*	-9	-4	0	-1	-5
CCN(C(=O)COC(=O)c1cc(Cl)ccc1OC)c1c(N)n(Cc2ccccc2)c(=O)[nH]c1=O	-8	-6	14*	-11	11	2	-1	-4
Cc1ccc(S(=O)(=O)/N=C(/Nc2ccc([N+](=O)[O-])cc2)c2ccccc2)cc1	-14	3	5	6	4	4	·	·
COc1ccc(C(=O)NNC(=S)NC(=O)c2cccnc2)cc1	-2	-2	-1	5	0	-1	·	·
Cc1ccc(S(=O)(=O)/N=C2/NC(=O)/C(=C\c3ccccc3)S2)cc1	15	-2	-4	0	-2	-1	·	·
CCOC(=O)C1CCN(C(=O)c2ccc(C)c(S(=O)(=O)N3CCCC3)c2)CC1	2	2	-3	-7	5	-1	·	·
CC(=O)Nc1cc(-c2cccnc2)cn2c(-c3ccc(F)cc3)cnc12	·	·	5	·	5	·	·	·
COc1ccc(NC(=O)C2CCN(S(=O)(=O)c3ccc4c(c3)NC(=O)C(C)S4)CC2)cc1 (stereo not given)	1	-2	3	-2	7	1	·	·
COC(=O)C1CN(Cc2ccccc2)CCS(=O)(=O)N1Cc1ccc(C)cc1 (stereo not given)	·	·	1	·	7	·	·	·
COc1ccc2c(c1)CO[C@H]([C@H](O)COC(C)=O)[C@H]2/C=C/c1ccccc1	·	·	15*	·	-5	·	10	5
Nn1c(SCC(=O)Nc2nccs2)nnc1-c1cc(-c2ccc(Cl)cc2)n[nH]1	·	·	-12	·	-6	·	·	·
